From PubChem BioAssay AID624070 (Broad Institute, 2012)
Results filed as inconclusive are left out. Calls of active or inactive are those of the source.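 The calls were made as follows: active = fitted curve crosses -35% change at a dose up to twice the top valid dose; inconclusive = flat fit showing 30 to 70% drop, or poor fit; inactive = the rest, including rises or flat curves.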

Assay: iron-limited Pseudomonas aeruginosa growth inhibition – whole organism, absorbance 405 nm, EDDHA, dry powder, set 5, dose response (AID 624070)
Conditions: P. aeruginosa ATCC 15692 + EDDHA, A405, 24-30 h; series mostly up to 120 µM; activity change, negative = inhibition: at the top concentration
How it was run: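 System: Pseudomonas aeruginosa strain ATCC 15692, whole bacterial cells; Amount: bacteria at final optical density (600 nm) of 0.0000005; Medium: succinate M9 medium, pH 7.0; Incubation: bacterial growth with compound for 24–30 h at 37 °C; Signal: absorbance at 405 nm reflecting pyoverdine production; Probe or stimulus: iron chelator EDDHA at 2 µM final.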

Activity change, negative = inhibition, inactive:
N#CC(c1ccc(F)cc1)c1cccc(Cl)n1 (stereo not drawn) -11%
CN(C)CCCC(C#N)c1ccc(Cl)cc1 (stereo not drawn) -9.81%
COCCOCCC(C#N)c1ccc(F)cc1 (stereo not drawn) -20.3%
N#Cc1cccc(C(C#N)c2ccc(F)cc2)n1 (stereo not drawn) -55.9% [at 42 µM]
COCCNC(C#N)c1ccc(Cl)cc1 (stereo not drawn) -5.05%
COCCC(C#N)c1ccc(Cl)cc1 (stereo not drawn) -9.4%
CCCCC(C#N)c1ccc(F)cn1 (stereo not drawn) -1%
N#CC(c1ccc(Cl)cc1)c1ccccn1 (stereo not drawn) -20.5%
N#CC(c1ccc(C(F)(F)F)c(Cl)n1)c1ccccc1OC(F)(F)F (stereo not drawn) -11.5%
Clc1ccc(C(c2cccc(Cl)n2)c2nn[nH]n2)cc1 (stereo not drawn) 0.409%
CCCCC(C#N)c1ccc(Cl)cn1 (stereo not drawn) -3.36%
CCCCC(C#N)c1ccc(Cl)cc1 (stereo not drawn) -27.5%
N#CC1c2ccc(Cl)cc2CCc2cccnc21 (stereo not drawn) -18.7%
COCCC(C#N)c1ccc(F)cc1 (stereo not drawn) -34.9%
CCCCC(C#N)c1ccc(F)cc1 (stereo not drawn) -7.51%
COCCOCCC(C#N)c1ccc(Cl)cc1 (stereo not drawn) -0.54%
N#CC(c1ccc(Cl)cc1)N1CCCC1 (stereo not drawn) -32.5%
CCCCC(C#N)c1ccccn1 (stereo not drawn) -2.51%
